Data set [1] addresses T1, Atrial natriuretic peptide receptor 3 (Rattus norvegicus) (UniProt P41740).
T1 sequence (whole entry): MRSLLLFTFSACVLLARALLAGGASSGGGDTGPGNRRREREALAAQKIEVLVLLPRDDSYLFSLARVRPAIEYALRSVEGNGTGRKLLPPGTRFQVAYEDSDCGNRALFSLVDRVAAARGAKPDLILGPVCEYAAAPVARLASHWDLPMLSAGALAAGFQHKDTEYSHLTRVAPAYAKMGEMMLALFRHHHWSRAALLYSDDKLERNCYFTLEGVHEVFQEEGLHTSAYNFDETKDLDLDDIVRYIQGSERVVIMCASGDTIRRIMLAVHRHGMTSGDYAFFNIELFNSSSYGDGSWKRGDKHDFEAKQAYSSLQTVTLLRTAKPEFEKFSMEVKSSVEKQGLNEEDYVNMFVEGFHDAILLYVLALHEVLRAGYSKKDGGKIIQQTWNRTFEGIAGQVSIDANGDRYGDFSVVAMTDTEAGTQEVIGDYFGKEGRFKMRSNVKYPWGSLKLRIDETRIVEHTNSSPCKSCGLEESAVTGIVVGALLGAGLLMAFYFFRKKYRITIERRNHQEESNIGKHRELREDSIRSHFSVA
Description: Agonist activity at NPRC in rat aorta assessed as inhibition of cANF4-23 induced vasorelaxation in presence of M372049 by Organ bath assay. In kind it is tissue-based. Conditions: filed as agonist.

For data set [2] the following is noted: rat, hepatocytes, 20 min, 1 µM.
The next data set deals with Cytochrome P450 3A4 (Homo sapiens, UniProt P08684). As to the kind of experiment: Inhibition of CYP3A4 in human liver microsomes using midazolam as a substrate preincubated for 10 mins followed by NADPH addition and measured after 20 mins by LC/MS/MS analysis. (In general: Liver microsomes are a subcellular fraction often used to study metabolism.)
Chain of Cytochrome P450 3A4 (P08684 whole entry): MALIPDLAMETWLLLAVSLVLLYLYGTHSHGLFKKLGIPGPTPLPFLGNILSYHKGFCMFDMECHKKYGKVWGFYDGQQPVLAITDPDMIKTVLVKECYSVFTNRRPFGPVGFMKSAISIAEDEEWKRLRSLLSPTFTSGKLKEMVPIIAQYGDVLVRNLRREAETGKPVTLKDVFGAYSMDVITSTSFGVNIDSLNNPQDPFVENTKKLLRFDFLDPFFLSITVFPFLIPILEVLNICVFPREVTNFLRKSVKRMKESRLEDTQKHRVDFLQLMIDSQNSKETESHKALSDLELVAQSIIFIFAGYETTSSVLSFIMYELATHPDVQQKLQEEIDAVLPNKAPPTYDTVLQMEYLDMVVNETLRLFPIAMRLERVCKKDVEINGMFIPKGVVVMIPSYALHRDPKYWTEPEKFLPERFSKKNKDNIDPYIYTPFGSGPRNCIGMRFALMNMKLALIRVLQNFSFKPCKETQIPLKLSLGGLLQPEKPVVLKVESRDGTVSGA
A short description of data set [3]: Half life in fasted C57BL/6 mouse at 10 mg/kg, po by LC-MS/MS analysis. Type of data set: ADME, organism-based. Conditions: in vivo.
The nature of data set [4]: AUC (0 to infinity) in fasted C57BL/6 mouse at 10 mg/kg, po by LC-MS/MS analysis. The arrangement: time infinity, dose 10 mg/kg, route po. Conditions: in vivo. Type of data set: ADME, organism-based.
The nature of data set [5]: Stability in Sprague-Dawley rat hepatocytes assessed as clearance per […] at 1 uM after 20 mins by LC-MS/MS analysis. In kind it is ADME, cell-based, Hepatocyte.
In data set [6] the target is T1, Atrial natriuretic peptide receptor 3 (Rattus norvegicus). Description: Agonist activity at NPRC in rat small mesenteric arteries assessed as inhibition of cANF4-23 induced vasorelaxation in presence of M372049 by Organ bath assay. In kind it is tissue-based. Conditions: Artery, filed as agonist. The procedure, abridged:
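Small mesenteric artery rings from male Wistar rats in classical tissue-bath pharmacology. Vessels were preincubated 15 min with M372049 10 μM or osteocrin 100 nM before the vasorelaxant response to test agents was assessed.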

In data set [7] the target is T2, Atrial natriuretic peptide receptor 3 (Homo sapiens) (UniProt P17342).
T2 sequence (whole entry): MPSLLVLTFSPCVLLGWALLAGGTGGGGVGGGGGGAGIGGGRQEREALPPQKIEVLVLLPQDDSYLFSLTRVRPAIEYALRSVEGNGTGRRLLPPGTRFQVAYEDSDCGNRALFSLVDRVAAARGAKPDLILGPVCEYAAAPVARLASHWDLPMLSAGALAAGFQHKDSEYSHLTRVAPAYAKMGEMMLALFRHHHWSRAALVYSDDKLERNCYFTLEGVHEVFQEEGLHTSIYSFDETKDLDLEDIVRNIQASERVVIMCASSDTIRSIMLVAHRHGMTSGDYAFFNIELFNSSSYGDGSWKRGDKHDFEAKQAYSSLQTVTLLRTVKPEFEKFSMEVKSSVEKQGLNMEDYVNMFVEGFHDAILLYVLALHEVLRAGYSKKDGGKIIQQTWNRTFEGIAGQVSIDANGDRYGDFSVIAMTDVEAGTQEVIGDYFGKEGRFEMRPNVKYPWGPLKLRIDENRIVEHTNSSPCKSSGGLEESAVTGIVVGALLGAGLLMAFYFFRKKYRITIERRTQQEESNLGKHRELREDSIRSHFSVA
Description: Displacement of Flu-P19 probe from human NPR-C (27 to 541 residues) at 300 uM by fluorescence polarization analysis relative to control. An outline of the steps: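 Competition fluorescence polarization with NPR-C protein 20 nM and Flu-P19 probe 150 pM (final) in PBS-P with 1% DMSO final; samples were prepared on ice. Primary screen at 300 μM ligand. Read at 485 nm excitation / 520 nm emission. Signal normalized to buffer+probe and protein+probe controls; background blanked with buffer-only PBS-P/1% DMSO.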
On the technique in general: Polarisation of emitted light reports the rotation of a fluorescent probe.

For data set [8], the target named is T1, Atrial natriuretic peptide receptor 3 (Rattus norvegicus). Description: Agonist activity at NPRC in rat aorta assessed as inhibition of cANF4-23 induced vasorelaxation in presence of osteocrin by Organ bath assay. Type of data set: tissue-based. The following applies: filed as agonist.
Data set [9] has as its target T3, Atrial natriuretic peptide receptor 3 (Rattus norvegicus, UniProt P41740).
T3 sequence (P41740 whole entry): T1 sequence (whole entry)
Description: Agonist activity at NPRC in rat aorta assessed as vasorelaxation by Organ bath assay. In kind it is tissue-based.

Data set [10] can be described thus: Mean residence time (0 to infinity) in fasted C57BL/6 mouse at 10 mg/kg, po by LC-MS/MS analysis. The following applies: in vivo.
Data set [11] deals with T3, Atrial natriuretic peptide receptor 3. As to the kind of experiment: Agonist activity at NPRC in rat small mesenteric arteries assessed as vasorelaxation preincubated with M372049 for 15 mins followed by compound treatment by Organ bath assay. In kind it is tissue-based, Artery.
Another data set concerns the target Cytochrome P450 2C19 (Homo sapiens, UniProt P33261). As to the kind of experiment: Inhibition of CYP2C19 in human liver microsomes using S-mephenytoin as substrate preincubated for 10 mins followed by NADPH addition and measured after 20 mins by LC/MS/MS analysis.
Data set [12] is described as follows: Stability of compound in pooled human plasma assessed as half life measured upto 120 mins by LC/MS/MS analysis. The following applies: 2 h.
Data set [13] has as its target T3, Atrial natriuretic peptide receptor 3. As to the kind of experiment: Agonist activity at NPRC in rat small mesenteric arteries assessed as vasorelaxation by Organ bath assay. In kind it is tissue-based, Artery.
Data set [14] has as its target T4, Atrial natriuretic peptide receptor 3 (Mus musculus, UniProt P70180).
T4 sequence (P70180 whole entry): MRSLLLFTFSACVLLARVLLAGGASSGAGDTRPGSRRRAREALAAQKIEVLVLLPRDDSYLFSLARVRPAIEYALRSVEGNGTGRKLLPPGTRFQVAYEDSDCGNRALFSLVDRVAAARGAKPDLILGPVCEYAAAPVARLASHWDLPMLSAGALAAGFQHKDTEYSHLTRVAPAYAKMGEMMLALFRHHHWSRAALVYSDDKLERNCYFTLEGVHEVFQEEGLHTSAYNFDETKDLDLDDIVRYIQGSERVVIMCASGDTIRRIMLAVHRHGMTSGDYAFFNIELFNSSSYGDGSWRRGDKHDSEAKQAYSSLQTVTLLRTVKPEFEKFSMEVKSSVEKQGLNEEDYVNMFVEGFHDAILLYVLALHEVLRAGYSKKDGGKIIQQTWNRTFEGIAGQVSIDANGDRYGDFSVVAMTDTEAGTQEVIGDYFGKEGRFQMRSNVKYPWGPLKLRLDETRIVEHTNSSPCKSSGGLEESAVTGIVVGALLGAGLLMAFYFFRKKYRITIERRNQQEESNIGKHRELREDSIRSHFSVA
As to the kind of experiment: Agonist activity at NPRC in knock out mouse mesenteric arteries assessed as vasorelaxation by Organ bath assay. Type of data set: tissue-based, Artery.

Active and inactive are the calls of the source. No cut-off for these calls is given here.

Chain of Cytochrome P450 2C19 (P33261 whole entry): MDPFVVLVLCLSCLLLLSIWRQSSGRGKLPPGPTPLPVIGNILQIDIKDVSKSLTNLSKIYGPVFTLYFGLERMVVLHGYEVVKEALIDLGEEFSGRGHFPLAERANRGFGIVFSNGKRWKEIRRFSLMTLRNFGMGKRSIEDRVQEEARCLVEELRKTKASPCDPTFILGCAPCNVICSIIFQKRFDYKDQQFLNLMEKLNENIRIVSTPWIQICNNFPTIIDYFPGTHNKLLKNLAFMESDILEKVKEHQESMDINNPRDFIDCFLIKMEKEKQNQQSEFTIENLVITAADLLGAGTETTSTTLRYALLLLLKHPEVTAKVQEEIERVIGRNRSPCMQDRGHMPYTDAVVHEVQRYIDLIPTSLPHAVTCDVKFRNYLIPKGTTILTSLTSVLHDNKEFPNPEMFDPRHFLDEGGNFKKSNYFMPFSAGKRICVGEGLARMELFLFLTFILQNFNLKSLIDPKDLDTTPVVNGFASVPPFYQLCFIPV

The IC50 is the concentration that gives 50% inhibition. Low values mean greater potency in that assay, high ones weaker potency in that assay. The half-life is the time in which the quantity being followed falls by half. High values mean slow loss, low ones fast loss. Usually AUC(0-inf) stands for total exposure, with the tail of the curve extrapolated. Higher therefore signals high exposure. What is called EC50 is the concentration that produces a half-maximal response. As a reminder, the MRT inf is the average time that molecules of a dose stay in the body. In the case of `CC(=O)Nc1ccc(Nc2ncnc(NCCC(=O)OC(C)(C)C)n2)cc1`, the outcome in [1], in data set [6] and in [8] was Active. Also, the values for the t1/2 in data set [2] and in data set [12] were 1.952 h and > 2 h, respectively. Also, the 50% inhibitory concentration (IC50) at Cytochrome P450 3A4 and at Cytochrome P450 2C19 was > 50 µM each time. The molecule also showed a half-life in [3] of 1.37 h. For the same molecule, the area under the curve AUC(0-inf) in [4] came to 653 ng·h/mL. In addition, the CLH in data set [5] amounted to 11.8 µL/min. Further, the Activity in [7] was < 17%. Also, the 50% effective concentration (EC50) worked out at 15.5 µM in [9], 8.64 µM in data set [11], 0.86 µM in data set [13] and 10.1 µM in [14]. Besides, in data set [10], the MRT inf was found to be 1.33 h.

Source of the values: ChEMBL document CHEMBL5154815, “A Series of Substituted Bis-Aminotriazines Are Activators of the Natriuretic Peptide Receptor C” (J Med Chem, 2022).
